Laboratory results: ChEMBL document CHEMBL1138638, “Azepinone as a conformational constraint in the design of kappa-opioid receptor agonists” (Bioorg Med Chem Lett, 2004)

Assays:
[1] = biological target: T1, Delta-type opioid receptor (Homo sapiens, UniProt P41143); experiment: Binding affinity for human Delta opioid receptor
[2] = test system: Mus musculus; experiment: Effective dose required to induce sedation was determined in mouse when administered orally; assay type: functional; settings: po
Procedure, shortened: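 Mice placed on a raised plastic platform (11 × 7.5 × 3 cm). Latency to step fully off the platform was timed before oral dosing (baseline sedation latency) and 30 min after. ED50 reported with range in parentheses.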

[3] = test system: Mus musculus; experiment: Effective dose required to inhibit acetic acid induced writhing in mouse when administered orally; assay type: functional; settings: po
Procedure, shortened: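 Mice dosed orally with vehicle or test agent; 15 min later given 0.6% acetic acid intraperitoneally. Writhes counted over a 10 min period starting 5 min after the acid injection. ED50 reported with range in parentheses.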

[4] = species on record: Rattus norvegicus; experiment: Percent inhibition of rotarod performance based on the comparison of baseline and post-treatment rotarod latencies; assay type: functional
[5] = test system: Rattus norvegicus; experiment: Effective dose required to inhibit formalin induced flinching in rat as a measure of antinociception activity when administered orally; assay type: functional; settings: po
[6] = biological target: T2, Mu-type opioid receptor (Homo sapiens, UniProt P35372); experiment: Binding affinity for human Mu opioid receptor
[7] = biological target: T3, Kappa-type opioid receptor (Homo sapiens, UniProt P41145); experiment: Binding affinity for human Opioid receptor kappa 1
[8] = biological target: T2, Mu-type opioid receptor; experiment: Inhibition percent of compound towards human Mu opioid receptor; parameters: concentration or dose not given beside the values; settings: concentration not given here
[9] = biological target: T1, Delta-type opioid receptor; experiment: Inhibition percent of compound towards human Delta opioid receptor; parameters: concentration or dose not given beside the values; settings: concentration not given here
[10] = biological target: T3, Kappa-type opioid receptor; experiment: Binding affinity for human Kappa opioid receptor
[11] = biological target: Opioid receptors; delta & kappa (Homo sapiens) (UniProt P41145+P41143); experiment: Selectivity for kappa opioid receptor over delta opioid receptor; assay type: protein assay
[12] = biological target: Opioid receptors; mu & kappa (Homo sapiens) (UniProt P41145+P35372); experiment: Selectivity for kappa opioid receptor over mu opioid receptor; assay type: protein assay
Sequence of Opioid receptors; mu & kappa (Homo sapiens) (P35372 whole entry, looked up): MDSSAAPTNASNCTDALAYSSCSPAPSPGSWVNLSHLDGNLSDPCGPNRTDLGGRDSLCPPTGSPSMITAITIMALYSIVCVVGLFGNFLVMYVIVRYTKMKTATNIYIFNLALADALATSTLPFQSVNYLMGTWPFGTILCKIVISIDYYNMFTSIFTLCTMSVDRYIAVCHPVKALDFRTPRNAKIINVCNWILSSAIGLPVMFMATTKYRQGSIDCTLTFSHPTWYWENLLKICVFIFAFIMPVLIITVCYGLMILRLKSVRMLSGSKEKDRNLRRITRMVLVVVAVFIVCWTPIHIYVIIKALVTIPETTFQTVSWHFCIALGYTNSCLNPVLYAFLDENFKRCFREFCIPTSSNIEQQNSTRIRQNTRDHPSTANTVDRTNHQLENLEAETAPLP
Sequence of Opioid receptors; mu & kappa (Homo sapiens) (P41145 whole entry, looked up): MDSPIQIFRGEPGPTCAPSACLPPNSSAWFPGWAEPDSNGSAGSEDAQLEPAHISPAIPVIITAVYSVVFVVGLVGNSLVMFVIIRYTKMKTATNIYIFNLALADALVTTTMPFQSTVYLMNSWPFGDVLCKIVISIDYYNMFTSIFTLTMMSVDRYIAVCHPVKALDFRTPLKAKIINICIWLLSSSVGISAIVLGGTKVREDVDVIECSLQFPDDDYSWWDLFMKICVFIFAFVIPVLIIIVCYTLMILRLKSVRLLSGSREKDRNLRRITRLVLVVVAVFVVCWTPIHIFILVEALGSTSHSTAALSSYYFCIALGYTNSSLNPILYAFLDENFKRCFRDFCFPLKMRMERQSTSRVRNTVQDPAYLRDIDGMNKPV

T1 sequence (P41143 whole entry): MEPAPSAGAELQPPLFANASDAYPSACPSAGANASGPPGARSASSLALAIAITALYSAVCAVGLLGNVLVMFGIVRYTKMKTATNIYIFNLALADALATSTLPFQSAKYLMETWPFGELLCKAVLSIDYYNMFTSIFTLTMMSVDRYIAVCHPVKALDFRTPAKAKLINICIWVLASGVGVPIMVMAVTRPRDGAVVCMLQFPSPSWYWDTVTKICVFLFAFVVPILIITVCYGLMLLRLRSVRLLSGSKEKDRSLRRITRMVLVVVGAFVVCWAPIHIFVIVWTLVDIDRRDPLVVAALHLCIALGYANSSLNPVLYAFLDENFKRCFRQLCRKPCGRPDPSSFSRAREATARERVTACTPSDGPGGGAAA
T3 sequence (P41145 whole entry): as the sequence (P41145 whole entry, looked up) above
T2 sequence (P35372 whole entry): as the sequence (P35372 whole entry, looked up) above
Sequence of Opioid receptors; delta & kappa (Homo sapiens) (P41143 whole entry, looked up): as the sequence (P41143 whole entry) above
Sequence of Opioid receptors; delta & kappa (Homo sapiens) (P41145 whole entry, looked up): as the sequence (P41145 whole entry, looked up) above

Row | Structure (SMILES) | inhibition [8] [%] | inhibition [9] [%] | Ki [10] [µM] | other results
1 | O=C1C(c2ccc(Cl)c(Cl)c2)CC=CCN1C(CN1CCCC1)c1ccccc1 (stereo not drawn) |  |  |  | Ki [1]: 0.37 µM; ED50 [2]: 48 mg/kg; ED50 [3]: 1.6 mg/kg; Inhibition [4]: 54%; ED50 [5]: 2.7 mg/kg; Ki [6]: 1 µM; Ki [7]: 0.00034 µM
2 | O=C1[C@@H](c2ccc(Cl)cc2)CC=CCN1C(CN1CCCC1)c1ccccc1 (stereo partly drawn) | < 60 | < 60 | 0.035 | 
3 | O=C1[C@@H](c2ccc(Cl)c(Cl)c2)CC=CCN1C(CN1CCCC1)c1ccccc1 (stereo partly drawn) | < 60 | < 60 |  | Ki [7]: 0.017 µM
4 | CN(C(=O)Cc1ccc(Cl)c(Cl)c1)C(CN1CCCC1)c1ccccc1 (stereo not drawn) |  |  |  | ED50 [2]: 7.5 mg/kg
5 | O=C1C(c2cccc(S(=O)(=O)N3CCCC3)c2)CC=CCN1C(CN1CCCC1)c1ccccc1 (stereo not drawn) | < 60 | < 60 | 1.9 | 
6 | O=C1C(Oc2ccc(Cl)c(Cl)c2)CC=CCN1C(CN1CCCC1)c1ccccc1 (stereo not drawn) | < 60 | < 60 | 0.0026 | 
7 | O=C1C(c2ccc(Cl)cc2)CC=CCN1C(CN1CCCC1)c1ccccc1 (stereo not drawn) | < 60 | < 60 |  | Ki [7]: 0.002 µM
8 | COc1ccc([C@H]2CC=CCN(C(CN3CCCC3)c3ccccc3)C2=O)cc1 (stereo partly drawn) | < 60 | < 60 | 0.8 | 
9 | O=C1[C@H](c2ccc(Cl)c(Cl)c2)CC=CCN1[C@H](CN1CCCC1)c1ccccc1 |  |  | 0.012 | Selectivity [11]: 1000; Selectivity [12]: 1000
10 | O=C1C(c2ccc(C(F)(F)F)cc2)CC=CCN1C(CN1CCCC1)c1ccccc1 (stereo not drawn) | < 60 |  | 0.00072 | Ki [1]: 1 µM
11 | O=C1[C@H](c2ccc(Cl)c(Cl)c2)CC=CCN1[C@H](CN1CC[C@H](O)C1)c1ccccc1 |  |  | 0.0002 | Selectivity [11]: 1000; Selectivity [12]: 1000
12 | COc1ccc(C2CC=CCN(C(CN3CCCC3)c3ccccc3)C2=O)cc1 (stereo not drawn) | < 60 | < 60 | 0.022 | 
